ChEMBL document CHEMBL1134467, “Novel, nonpeptidic cyanamides as potent and reversible inhibitors of human cathepsins K and L” (J Med Chem, 2001)
pIC50, pKi: −log10 of the molar value.

Columns and labels:
Cathepsin K [1] = target: T1, Cathepsin K (Homo sapiens, UniProt P43235); assay: Effect of 10 mM of GSH on the inhibitory activity of compound against Cathepsin K, at pH 5.5
T1 sequence (P43235 whole entry): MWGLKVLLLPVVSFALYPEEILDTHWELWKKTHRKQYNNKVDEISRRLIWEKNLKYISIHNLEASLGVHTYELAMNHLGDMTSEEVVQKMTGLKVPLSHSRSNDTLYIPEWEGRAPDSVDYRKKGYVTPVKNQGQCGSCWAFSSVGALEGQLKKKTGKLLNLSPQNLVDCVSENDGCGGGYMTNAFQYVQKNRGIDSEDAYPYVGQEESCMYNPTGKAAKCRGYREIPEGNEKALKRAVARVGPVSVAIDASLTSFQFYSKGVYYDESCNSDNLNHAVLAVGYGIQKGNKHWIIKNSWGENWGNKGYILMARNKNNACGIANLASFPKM
Summary of the method: (§1)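 Recombinant human cathepsin K IC50 with 10 mM glutathione at pH 5.5 or pH 7.0. Compounds preincubated 30 min with GSH before enzyme addition, then 30 min with enzyme before 25 μM Z-Phe-Arg-pNA. Activity read as OD increase at 405 nm. IC50 fitted to a four-parameter logistic model.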

Cathepsin K [2] = target: T1, Cathepsin K; assay: Effect of 10 mM of GSH on the inhibitory activity against Cathepsin K, at pH 7; summary of the method: as §1
Cathepsin K [3] = target: T1, Cathepsin K; assay: Inhibition of Cathepsin K at pH 5.5
Summary of the method: (§2)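 Recombinant human cathepsin K IC50 without glutathione at pH 5.5 or 7.0. Compound preincubated 30 min with enzyme, then 25 μM Z-Phe-Arg-pNA added. Activity read as OD increase at 405 nm. Percent inhibition set against a vehicle control. IC50 from a four-parameter logistic fit.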

Cathepsin K [4] = target: T1, Cathepsin K; assay: Inhibition of Cathepsin K at pH 7; summary of the method: as §2
Cathepsin K [5] = target: T1, Cathepsin K; assay: Inhibitory activity tested against Human Cathepsin K using Z-Phe-Arg-pNA as substrate
Cathepsin B = Cathepsin B (Homo sapiens, UniProt P07858); assay: Inhibitory activity tested against Human Cathepsin B using Z-Phe-Arg-pNA as substrate
Procathepsin L = Procathepsin L (Homo sapiens, UniProt P07711); assay: Inhibitory activity tested against Human Cathepsin L using Z-Phe-Arg-pNA as substrate
Sequence of Procathepsin L (P07711 whole entry): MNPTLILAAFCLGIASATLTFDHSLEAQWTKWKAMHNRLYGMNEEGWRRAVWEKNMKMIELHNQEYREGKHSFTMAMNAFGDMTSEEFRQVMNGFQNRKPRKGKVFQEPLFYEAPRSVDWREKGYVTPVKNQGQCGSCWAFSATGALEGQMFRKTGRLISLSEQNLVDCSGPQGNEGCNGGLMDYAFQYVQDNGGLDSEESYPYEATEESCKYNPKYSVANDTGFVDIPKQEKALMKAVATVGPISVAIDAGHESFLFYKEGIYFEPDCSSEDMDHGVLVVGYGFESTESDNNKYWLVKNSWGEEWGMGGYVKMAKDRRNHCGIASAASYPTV

Cathepsin K [6] = target: T1, Cathepsin K; assay: Inhibitory activity tested against Human Cathepsin K […] using gelatinase assay
Summary of the method: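 Recombinant human cathepsin K gelatinase activity on DQ gelatin, 0.25 mg/mL final. Run in 50 mM MES pH 5.5 with 2.5 mM DTT, 2.5 mM EDTA and 10% DMSO, enzyme 2–4 nM, 30 min compound preincubation. Fluorescein release read at ex 495/em 515 nm. IC50 from a four-parameter logistic fit.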

Cathepsin K [7] = target: T1, Cathepsin K; assay: Inhibitory constant against human cathepsin K
Summary of the method: (§3)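 Slow-binding kinetics with cathepsin K (0.1 nM final, added to start the reaction) in 50 mM MES pH 5.5, 2.5 mM DTT, 2.5 mM EDTA, 10% DMSO, room temperature, stirred 1 mL cells. Z-Phe-Arg-AMC at 10-fold below Km (Km 30 μM), fluorescence ex 355/em 460 nm. Progress curves fitted for kobs; Ki, kon, koff averaged over at least three inhibitor concentrations.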

[8] = target: T2, Cathepsin K (Homo sapiens) (UniProt P43235); assay: Pre-steady-state kinetic parameter for inhibition of human cathepsin K; summary of the method: as §3
T2 sequence (whole entry): T1 sequence (P43235 whole entry)

[9] = Half life period in rat after (iv) administration; format: ADME, organism-based; conditions: in vivo
Summary of the method: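 Rats dosed intravenously in PEG-200/water (3:2), dosing volume 1 mL/kg; half-life derived from mean plasma levels.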

[10] = Bioavailability after oral administration of 20 mg/kg in rat; format: ADME, organism-based; conditions: in vivo
Summary of the method: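 Rats dosed orally at 20 mg/kg as a 1% methocel suspension, dosing volume 10 mL/kg; plasma levels followed over time and oral bioavailability derived.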

Papain = target: T3, Papain (Carica papaya, UniProt P00784); assay: Inhibitory activity tested against papain at a pH 5.5
T3 sequence (P00784 whole entry): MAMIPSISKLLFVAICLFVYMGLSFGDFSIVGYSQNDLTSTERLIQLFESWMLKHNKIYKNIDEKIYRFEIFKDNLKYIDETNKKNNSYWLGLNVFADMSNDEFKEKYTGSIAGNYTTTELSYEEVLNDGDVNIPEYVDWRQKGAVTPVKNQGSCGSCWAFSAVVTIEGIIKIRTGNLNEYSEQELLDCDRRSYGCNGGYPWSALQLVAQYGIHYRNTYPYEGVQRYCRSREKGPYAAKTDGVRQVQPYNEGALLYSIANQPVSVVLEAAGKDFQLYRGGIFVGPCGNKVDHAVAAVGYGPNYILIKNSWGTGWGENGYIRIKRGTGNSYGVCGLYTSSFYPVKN

| pIC50 (Cathepsin K [5]) | pIC50 (Cathepsin B) | pIC50 (Procathepsin L) | half-life [9] | bioavailability [10] | pIC50 (Papain) | Structure (SMILES) | pIC50 (Cathepsin K [1]) | pIC50 (Cathepsin K [2]) | pIC50 (Cathepsin K [3]) | pIC50 (Cathepsin K [4]) | pIC50 (Cathepsin K [6]) | pIC50 (Cathepsin K [7]) | pKi (Cathepsin K [7]) | k off [8] | k on [8] |
| --- | --- | --- | --- | --- | --- | --- | --- | --- | --- | --- | --- | --- | --- | --- | --- |
| 7.00 | 5.70 | 6.37 |  |  |  | N#CN1CCC1 | 6.32 | < 4.00 | 6.35 | 6.06 |  |  |  |  |  |
|  |  |  |  |  |  | N#CN1CC(CNC(=O)C2CCCCC2)C1 | 7.57 | < 4.00 | 7.80 | 7.42 | 8.00 |  |  |  |  |
| 6.70 | 5.82 | 6.46 |  |  |  | N#CN1CCC(CNS(=O)(=O)c2ccccc2)C1 (stereo not given) |  |  |  |  |  |  |  |  |  |
| 7.70 | 6.52 | 7.30 |  |  |  | N#CN1CC(CNS(=O)(=O)c2ccccc2)C1 |  |  |  |  |  | 7.77 | 7.70 | 0.0028 s⁻¹ | 141000 M⁻¹ s⁻¹ |
| 7.70 | 6.30 | 7.00 |  |  |  | N#CN1CC(OCC2CCCCC2)C1 |  |  |  |  |  |  |  |  |  |
| 7.00 | 5.96 | 6.82 |  |  |  | N#CN1CCC(COCc2ccccc2)C1 (stereo not given) |  |  |  |  |  |  |  |  |  |
| 4.92 |  | 4.94 |  |  |  | N#CN1CCCC1CNS(=O)(=O)c1ccccc1 (stereo not given) |  |  |  |  |  |  |  |  |  |
| 4.86 | 4.12 | 4.64 |  |  |  | N#CN1CCCC1CNC(=O)c1ccccc1 (stereo not given) |  |  |  |  |  |  |  |  |  |
| 6.54 | 6.52 | 6.07 |  |  |  | N#CN1CCC(NC(=O)c2ccc(-c3ccccc3)cc2)C1 (stereo not given) |  |  |  |  |  |  |  |  |  |
| 7.40 | 6.30 | 7.00 |  |  |  | N#CN1CC(OCc2ccccc2)C1 |  |  |  |  |  |  |  |  |  |
| 7.30 | 5.85 | 7.10 | 2 h | 38% | 6.64 | N#CN1CCC(NS(=O)(=O)c2ccccc2)C1 (stereo not given) |  |  |  |  | 7.74 | 7.09 | 7.05 | 0.0019 s⁻¹ | 19900 M⁻¹ s⁻¹ |
| 6.43 | 5.38 | 5.76 |  |  |  | N#CN1CCC(NC(=O)c2ccccc2)C1 (stereo not given) |  |  |  |  |  |  |  |  |  |
| 7.15 | 6.60 | 6.19 |  |  |  | N#CN1CC(CNC(=O)c2ccccc2)C1 |  |  |  |  |  |  |  |  |  |

| Structure (SMILES) | pIC50 (Cathepsin K [5]) | pIC50 (Cathepsin B) | pIC50 (Procathepsin L) | half-life [9] | bioavailability [10] | pIC50 (Papain) | pIC50 (Cathepsin K [1]) | pIC50 (Cathepsin K [2]) | pIC50 (Cathepsin K [3]) | pIC50 (Cathepsin K [4]) | pIC50 (Cathepsin K [6]) | pIC50 (Cathepsin K [7]) | pKi (Cathepsin K [7]) | k off [8] | k on [8] |
| --- | --- | --- | --- | --- | --- | --- | --- | --- | --- | --- | --- | --- | --- | --- | --- |
| N#CN1CCCC1 [CYANO-PYRROLIDINE] | 6.00 | 4.82 | 5.40 |  |  |  | 5.82 | 5.47 | 5.79 | 5.64 |  |  |  |  |  |
| N#CN1CCC(NC(=O)OCc2ccccc2)C1 (stereo not given) | 7.40 | 6.70 | 7.27 |  |  |  | 7.05 | 6.82 | 7.22 | 7.30 | 7.70 | 7.40 | 6.85 | 0.0056 s⁻¹ | 67300 M⁻¹ s⁻¹ |
| CCN(C#N)CC | < 4.00 | < 4.00 | < 4.00 |  |  |  |  |  |  |  |  |  |  |  |  |
| N#CN1Cc2cc3ccccc3nc2C1 | 6.43 | 5.64 | 6.35 |  |  |  | 6.44 | 4.94 | 6.47 | 6.55 | 6.44 | 6.43 | 6.42 | 0.0025 s⁻¹ | 6590 M⁻¹ s⁻¹ |
